Data set [1] deals with LANCL2. Particulars: cited from earlier work.
The test system of data set [2] is adult Sprague Dawley male rats. Kind of data set: Repeated dose study. Format: in vivo, rat. The settings on record: for O_REAR (rears during observation period), least squares means (95% confidence interval): 80 mg/kg/day. The method, boiled down:
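Male Sprague-Dawley rats (200–250 g) were housed 2 per cage on a reverse light cycle and fasted 12 h before dosing. They received vehicle or 80 mg/kg (20 mg/mL suspension) by oral gavage daily for 14 days, then 7 drug-free days; n=10, 8 at day 21. FOB ran at baseline (day −3/−4) and days 3, 7, 14 and 21. It covered quantal/categorical endpoints (Mantel-Haenszel chi-square, 2 blocks) and continuous endpoints (weight, temperature, rotarod, grip, foot splay) as mixed-model least-squares means.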

For data set [3], the system named is adult Sprague Dawley male rats. The data set can be described thus: Repeated dose study. It counts as in vivo, rat. Particulars: 80 mg/kg/day for 14 days; days 4, 8, 14, 21.
Data set [4] can be described thus: Blood concentrations after single high dose. It counts as in vivo, rat.
In data set [5] the test system is adult Sprague Dawley male rats. Kind of data set: Single dose study. Format: in vivo, rat. Particulars: for tBILI, mean plasma: control 0.10; for ALT, mean plasma: control 39; for AST, mean plasma: control 69; for ALP, mean plasma: control 300. The method in brief:
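After a 12 h fast, rats received vehicle or one 500 mg/kg oral gavage. Separate satellite rats (3 treated, 4 control per time point) were euthanized with intraperitoneal pentobarbital 200 mg/kg at 2, 4, 8 and 14 days. Blood was run through a haematology and chemistry panel including ALT, AST, bilirubin, glucose, BUN, creatinine, electrolytes, cholesterol and proteins; group means are reported.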

The subject of data set [6] is adult Sprague Dawley male rats. Kind of data set: Repeated dose study. Format: in vivo, rat. Particulars: 80 mg/kg/day over 14 days.
In data set [7] the test system is adult Sprague Dawley male rats. The data set can be described thus: Single dose study. Format: in vivo, rat. The method, boiled down: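 Rats were fasted 12 h, then given one oral gavage of vehicle or 500 mg/kg as a 100 mg/mL suspension; n=10. The functional observational battery was scored at baseline (day −3 or −4), 4 h, and days 1, 7 and 14. Quantal and categorical endpoints were compared by Fisher's exact test. Continuous endpoints (body weight, grip strength and others) were analysed by mixed model with rat as random effect, giving least-squares means per time point.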

Data set [8] in a line: Solubility for intravenous administration. It counts as physicochemical. Particulars: at concentrations required for IV administration of the test dose.
Data set [9] concerns adult Sprague Dawley male rats. The data set can be described thus: Single dose study. Format: in vivo, rat. Particulars: single oral 500 mg/kg; 2, 4, 8 or 14 days post-dosing. The method, boiled down: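 Satellite rats given vehicle or a single 500 mg/kg oral dose were euthanized (pentobarbital 200 mg/kg ip) at 2, 4, 8 and 14 days. Brain, kidney, liver, adrenal, testes, stomach, intestines, duodenum, pancreas, heart, lungs, spleen, thymus and rib were sectioned at 5 μm and H&E stained, n=3. A board-certified veterinary pathologist examined them unblinded by light microscopy.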

Data set [10] can be described thus: Pharmacokinetic experiment, single 80 mg/kg oral dose, plasma LC-MS/MS. It counts as in vivo, rat. The settings on record: for Geometric mean of plasma concentration (95% lower and upper confidence limits) / Plasma concentration, Median (minimum; maximum): n=3. The method, boiled down:
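Adult male Sprague-Dawley rats with indwelling jugular catheters, caged singly and acclimated 5 days, were fasted 12 h and given 80 mg/kg by oral gavage. Catheter blood was drawn at 0.5–48 hr, at least 3 rats per time point. EDTA plasma was acetonitrile-extracted with reserpine internal standard and assayed by LC-MS/MS (C18, duplicates; LLOQ 0.2 ng/ml). Median concentrations gave kel, Vd, Cl and T½. Cmax and Tmax were read from the curve, and ka from a one-compartment fit.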

For data set [11], the system named is mouse models of colitis. The settings on record: cited from earlier work.
Setting [12] is: Day 2 after single oral 500 mg/kg.
[13] abbreviates: Day 4 after single oral 500 mg/kg.
The mark [14] stands for this setting: Day 8 after single oral 500 mg/kg.
The mark [15] stands for this setting: Day 14 after single oral 500 mg/kg.

“And” between values parts separate entries of the source, which are not always exact repeats. Identical values can stand only once. “Also recorded” adds a separate entry of the source. Like-named read-outs stand apart in the source and are kept apart here. Marks after values point to notes of the source that are not given here. Where only a bound is given, the exact number is not on record here.

With `CC1=CC(=O)CC(C)(C)[C@@]1(O)/C=C/C(C)=C\C(=O)O` [Abscisic acid], in data set [1] (leads to elevation of intracellular cAMP, activation of PKA), the LANCL2 binding result is “binds to LANCL2”.
Turning to `O=C(c1cccc(-c2nc3ccccc3[nH]2)n1)N1CCN(C(=O)c2cccc(-c3nc4ccccc4[nH]3)n2)CC1` [BT-11, piperazine-1,4-diylbis((6-(1H-benzo[d]imidazo-2-y)pyridin-2-yl)methanone)], the “FOB quantal endpoints, treated vs control” value in data set [2] (80 mg/kg/day oral for 14 days) is reported as “No quantal differences”; in data set [7] (single oral 500 mg/kg) it was “no differences”. The “behavioral evidence of detrimental effects” value was “No behavioral evidence of detrimental effects” in data set [2] (80 mg/kg/day oral, 2 weeks of treatment and 1 week post-dosing); “No obvious behavioral evidence of detrimental effects” in data set [7] (single oral 500 mg/kg, 2 weeks observation). Also, the “weight and hind grip, treated vs control” value in [2] (14 daily oral doses of 80 mg/kg, to day 21) is recorded as “no significant differences”. Further, the “O_REAR (rears during observation period), least squares means (95% confidence interval)” value was 27.23 (13.90-40.57) in data set [2] (Study day 3, control 29.17, P=0.4916); 24.33 (11.00-37.67) in data set [2] (Study day 7, control 27.97, P=0.1985); 23.93 (10.60-37.27) in data set [2] (Study day 14, control 30.27, P=0.0273). Moreover, the tolerability result in [2] (oral, 14 days at 80 mg/kg (cumulative dose 1,120 mg/kg)) was “well-tolerated”; in data set [7] (single oral bolus of 500 mg/kg), “well-tolerated”. For the same compound, the LANCL2 binding entry in data set [1] is given as “binds LANCL2”. Also, the “clinical pathological examination of blood samples, control vs test” value in data set [3] was “did not reveal any clinical or statistical differences”. The “blood concentration, individual samples” value was 32 ng/mL and 3.1 ng/mL and 13 ng/mL in data set [4] (2 hr after 500 mg/kg oral); 17 ng/mL and 15 ng/mL and 6.7 ng/mL in data set [4] (4 hr after 500 mg/kg oral); 3.0 ng/mL and 9.6 ng/mL and 3.3 ng/mL in data set [4] (22 hr after 500 mg/kg oral). For the same compound, the “tBILI, mean plasma” value is reported as 0.20^a mg/dL in data set [5] (setting [12]), 0.23^a mg/dL in data set [5] (setting [13]), 0.13 ^a mg/dL in data set [5] (setting [14]) and 0.10^a mg/dL in [5] (setting [15]). The “ALT, mean plasma” value is recorded as 126^a IU/L in data set [5] (setting [12]), 52^a IU/L in data set [5] (setting [13]), 53^a IU/L in [5] (setting [14]) and 41^a IU/L in data set [5] (setting [15]). Besides, the “AST, mean plasma” value in data set [5] (setting [12]) is 269^a IU/L; in data set [5] (setting [13]), 106^a IU/L; in data set [5] (setting [14]), 80^a IU/L; in data set [5] (setting [15]) it was 67^a IU/L. For the same compound, the “ALP, mean plasma” value in [5] (setting [12]) is 376^a IU/L; in [5] (setting [13]), 294^a IU/L; in data set [5] (setting [14]), 288 ^a IU/L; in data set [5] (setting [15]), 265^a IU/L. Besides, the “histopathologic evidence of toxic injury” value in data set [6] is given as “no histopathologic evidence of toxic injury”. Further, in [7] (14 days after single 500 mg/kg bolus dose), the “weight difference vs control” value is listed as less than 4%. The “hind grip strength, least squares mean” value in [7] (day 1 after single oral 500 mg/kg, control 0.46, p=0.0272) came out at 0.40. Further, in [7] (day 14 after single oral 500 mg/kg, control 264.46, p=0.0006), the “weight, least squares mean” value was 254.71. Also, the “FOB categorical endpoints, treated vs control” value in data set [7] (single oral 500 mg/kg, time points beyond baseline) is on record as “did not differ”. For the same compound, the solubility result in data set [8] is recorded as “too insoluble to administer by the intravenous route; also recorded: relatively insoluble; also recorded: insufficiently soluble to be given IV”. Besides, in [9], the “histopathologic comparison, vehicle control vs BT-11-exposed” value is on record as “No significant differences”. Moreover, in data set [10] (5 × T ½, assuming single-compartment, dose-independent pharmacokinetics), the “time to steady state (97% level) after repeated dosing” value is given as “approximately 15 hr”. Moreover, the “Geometric mean of plasma concentration (95% lower and upper confidence limits)” value in [10] (0.5 hr after 80 mg/kg oral) is 14.60 (2.94; 72.53) ng/ml; in data set [10] (1 hr after 80 mg/kg oral), 23.99 (4.66; 123.40) ng/ml; in data set [10] (2 hr after 80 mg/kg oral), 19.65 (4.28; 90.23) ng/ml; in [10] (4 hr after 80 mg/kg oral), 8.24 (1.89; 35.94) ng/ml; in [10] (8 hr after 80 mg/kg oral), 5.24 (2.16; 12.73) ng/ml; in [10] (12 hr after 80 mg/kg oral) it was 1.84 (1.39; 2.45) ng/ml. Besides, the “Geometric mean of plasma concentration (95% lower and upper confidence limits)” value was 2.31 (0.12; 44.19) ng/ml in data set [10] (16 hr after 80 mg/kg oral), 1.06 (0.29; 3.90) ng/ml in data set [10] (20 hr after 80 mg/kg oral), 0.95 (0.04; 21.25) ng/ml in [10] (24 hr after 80 mg/kg oral) and 1.57 (0.47; 5.31) ng/ml in [10] (48 hr after 80 mg/kg oral). In addition, the “Plasma concentration, Median (minimum; maximum)” value in data set [10] (0.5 hr after 80 mg/kg oral) is given as 12.18 (8.55; 29.89) ng/ml; in [10] (1 hr after 80 mg/kg oral), 20.95 (13.42; 49.11) ng/ml; in [10] (2 hr after 80 mg/kg oral) it was 16.88 (11.65; 38.62) ng/ml; in data set [10] (4 hr after 80 mg/kg oral), 11.07 (4.16; 12.14) ng/ml; in data set [10] (8 hr after 80 mg/kg oral) it was 4.33 (4.20; 7.91) ng/ml; in [10] (12 hr after 80 mg/kg oral), 1.83 (1.65; 2.07) ng/ml. Besides, the “Plasma concentration, Median (minimum; maximum)” value in data set [10] (16 hr after 80 mg/kg oral) is 1.40 (0.99; 8.98) ng/ml; in data set [10] (20 hr after 80 mg/kg oral), 1.39 (0.58; 1.49) ng/ml; in data set [10] (24 hr after 80 mg/kg oral) it was 1.01 (0.26; 3.22) ng/ml; in [10] (48 hr after 80 mg/kg oral) it was 1.90 (0.90; 2.27) ng/ml. Besides, the “Cmax (maximal concentration)” value in data set [10] (single 80 mg/kg oral, estimated from graph of median plasma concentrations) is given as 21 ng/mL. Moreover, in [10] (single 80 mg/kg oral, median values 0.5-8 hr, 80 mg/kg), the “Half-life (T ½)” value was 3 h. Besides, in data set [11] (3 mouse models of colitis), the “inflammatory F4/80+ CD11b+ macrophages and effector Th1 cells in the gut mucosa” value is listed as “decreased numbers”. In addition, in data set [11] (3 validated mouse models of colitis), the “lowest dose with therapeutic efficacy” value is reported as 8 mg/kg/day. The “Th1 cells and Th17 cells in the spleen and MLN” value in [11] (mouse colitis) is given as “decreased the levels”. The “colonic expression of IL-10 and LANCL2” value in data set [11] (oral, dose-dependent) was “up-regulated”. Further, the “colonic expression of TNFα” value in data set [11] (oral, dose-dependent) is recorded as “down-regulated”. Also, in [11] (oral, mice, 3 mouse models of colitis/IBD), the “reduction in gut inflammation” value is 90%. Further, the “lowest (minimal) efficacious dose” value in data set [11] (oral, mice) was 8 mg/kg. The “reduction of colonic lesions” value in data set [11] (oral, mice, doses 80 mg/kg and as low as 8 mg/kg) is recorded as 4 X.
Regarding `O=C(Nc1cccc(-c2nc3ccccc3[nH]2)c1)c1ccc(C(=O)Nc2cccc(-c3nc4ccccc4[nH]3)c2)cc1` [CID247228, N^1,N^4-bis(3-(1H-benzo[d]imidazo-2-yl)phenyl)terephthalamide, reference compound], the LANCL2 binding result in [1] is on record as “ligand of LANCL2”. In addition, the “anti-inflammatory activity in mice with colitis” value in data set [11] (oral) was “potent oral anti-inflammatory therapeutic”.

The values are drawn from article PMC5033715 (International journal of toxicology, 2016).
